Laboratory results from ChEMBL document CHEMBL3396951, “Design, synthesis and SAR studies of GABA uptake inhibitors derived from 2-substituted pyrrolidine-2-yl-acetic acids” (Bioorg Med Chem, 2015).

How the values were obtained:
[1] = target: T1, Sodium- and chloride-dependent GABA transporter 1 (Mus musculus, UniProt P31648); assay: Inhibition of mouse GAT1 expressed in HEK293 cells by [3H]GABA uptake assay; format: cell-based
GABA transporter 3 = target: T2, GABA transporter 3 (Mus musculus, UniProt P31649); assay: Inhibition of mouse GAT3 expressed in HEK293 cells by [3H]GABA uptake assay; format: cell-based
T2 sequence (P31649 whole entry): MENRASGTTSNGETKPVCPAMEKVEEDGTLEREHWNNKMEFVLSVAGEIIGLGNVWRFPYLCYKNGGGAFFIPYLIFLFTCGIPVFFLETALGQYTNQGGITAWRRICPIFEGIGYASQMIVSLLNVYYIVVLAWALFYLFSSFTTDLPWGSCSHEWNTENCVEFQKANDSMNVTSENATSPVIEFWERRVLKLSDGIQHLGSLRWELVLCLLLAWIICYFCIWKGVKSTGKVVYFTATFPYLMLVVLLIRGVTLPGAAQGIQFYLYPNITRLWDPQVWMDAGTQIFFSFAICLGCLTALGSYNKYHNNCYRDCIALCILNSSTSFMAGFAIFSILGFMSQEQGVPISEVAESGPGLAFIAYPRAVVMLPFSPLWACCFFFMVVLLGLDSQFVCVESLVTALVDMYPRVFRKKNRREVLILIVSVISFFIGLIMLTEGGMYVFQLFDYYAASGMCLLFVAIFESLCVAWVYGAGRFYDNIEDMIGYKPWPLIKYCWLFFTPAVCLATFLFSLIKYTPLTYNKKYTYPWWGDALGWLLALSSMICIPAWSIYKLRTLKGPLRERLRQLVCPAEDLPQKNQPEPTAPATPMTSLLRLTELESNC

GABA transporter 4 = target: T3, GABA transporter 4 (Mus musculus, UniProt P31650); assay: Inhibition of mouse GAT4 expressed in HEK293 cells by [3H]GABA uptake assay; format: cell-based
T3 sequence (P31650 whole entry): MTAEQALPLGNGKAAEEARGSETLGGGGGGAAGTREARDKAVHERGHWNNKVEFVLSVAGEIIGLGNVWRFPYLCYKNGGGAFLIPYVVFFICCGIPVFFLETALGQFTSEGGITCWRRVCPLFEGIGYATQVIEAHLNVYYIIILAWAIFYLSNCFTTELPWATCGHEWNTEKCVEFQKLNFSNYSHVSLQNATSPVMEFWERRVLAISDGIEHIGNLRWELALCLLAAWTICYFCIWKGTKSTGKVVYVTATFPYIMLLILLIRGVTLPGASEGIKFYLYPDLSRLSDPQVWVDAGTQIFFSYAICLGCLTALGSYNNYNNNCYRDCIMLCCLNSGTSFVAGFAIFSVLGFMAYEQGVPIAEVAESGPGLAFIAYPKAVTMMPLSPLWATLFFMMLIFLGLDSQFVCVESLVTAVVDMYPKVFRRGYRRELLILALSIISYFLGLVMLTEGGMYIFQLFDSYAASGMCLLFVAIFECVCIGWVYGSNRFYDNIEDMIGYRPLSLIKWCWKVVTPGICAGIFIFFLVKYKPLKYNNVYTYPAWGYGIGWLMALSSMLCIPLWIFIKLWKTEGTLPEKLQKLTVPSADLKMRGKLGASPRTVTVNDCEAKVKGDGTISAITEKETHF

[2] = target: T1, Sodium- and chloride-dependent GABA transporter 1; assay: Binding affinity to mouse GAT1 expressed in HEK293 cells using NO71156 as unlabelled marker by LC-ESI-MS-MS based competitive MS binding assay; format: cell-based
Outline: (§1)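 Competitive MS Binding Assay using membrane preparations from HEK293 cells expressing the transporter. hGAT-1 membranes were prepared the same way as mGAT1 membranes. Affinity reported as pKi ± SEM from three independent experiments.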

GABA transporter 2 = target: T4, GABA transporter 2 (Mus musculus, UniProt P31651); assay: Inhibition of mouse GAT2 expressed in HEK293 cells by [3H]GABA uptake assay; format: cell-based
T4 sequence (P31651 whole entry): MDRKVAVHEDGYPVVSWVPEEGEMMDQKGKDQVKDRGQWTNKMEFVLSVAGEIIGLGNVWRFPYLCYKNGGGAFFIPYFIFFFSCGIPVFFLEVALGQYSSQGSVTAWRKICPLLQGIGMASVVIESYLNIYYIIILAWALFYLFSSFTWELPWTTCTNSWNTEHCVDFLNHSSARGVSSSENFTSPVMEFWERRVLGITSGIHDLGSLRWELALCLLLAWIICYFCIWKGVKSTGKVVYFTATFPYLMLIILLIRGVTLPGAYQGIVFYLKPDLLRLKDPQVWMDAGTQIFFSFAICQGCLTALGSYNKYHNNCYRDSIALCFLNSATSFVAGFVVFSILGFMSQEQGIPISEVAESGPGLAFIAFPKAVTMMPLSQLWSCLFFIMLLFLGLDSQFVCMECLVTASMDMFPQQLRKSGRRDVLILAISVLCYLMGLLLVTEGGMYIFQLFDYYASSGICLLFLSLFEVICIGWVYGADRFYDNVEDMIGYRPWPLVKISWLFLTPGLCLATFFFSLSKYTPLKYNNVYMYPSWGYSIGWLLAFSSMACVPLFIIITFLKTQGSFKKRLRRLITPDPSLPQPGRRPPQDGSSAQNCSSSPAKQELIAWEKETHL
Outline: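 [3H]GABA uptake inhibition in HEK293 cells expressing mGAT1–4 or hGAT-1, reported as pIC50 (mean ± SEM, n = 3 independent experiments). The hGAT-1 assay matched the mGAT1 assay except that HEK293 […] expressing hGAT-1 was used.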

[3] = target: T5, Sodium- and chloride-dependent GABA transporter 1 (Homo sapiens, UniProt P30531); assay: Binding affinity to human GAT1 expressed in HEK293 cells using NO71156 as unlabelled marker by LC-ESI-MS-MS based competitive MS binding assay; format: cell-based; outline: as §1
[4] = target: T6, GABA transporter 4 (Mus musculus) (UniProt P31650); assay: Inhibition of mouse GAT4 expressed in HEK293 cells assessed as remaining [3H]GABA uptake at 100 uM by [3H]GABA uptake assay; format: cell-based
T6 sequence (whole entry): T3 sequence (P31650 whole entry)
Outline: (§2)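 Transfected HEK293 cells (mGAT1–4) tested for [3H]GABA uptake at 100 µM test substance. Remaining uptake is expressed against a control without inhibitor.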

[5] = target: T5, Sodium- and chloride-dependent GABA transporter 1; assay: Inhibition of human GAT1 expressed in HEK293 cells by [3H]GABA uptake assay; format: cell-based
[6] = target: T7, GABA transporter 2 (Mus musculus) (UniProt P31651); assay: Inhibition of mouse GAT2 expressed in HEK293 cells assessed as remaining [3H]GABA uptake at 100 uM by [3H]GABA uptake assay; format: cell-based; outline: as §2
T7 sequence (whole entry): T4 sequence (P31651 whole entry)

[7] = target: T6, GABA transporter 4 (Mus musculus); assay: Inhibition of mouse GAT4 expressed in HEK293 cells assessed as remaining [3H]GABA uptake at 1 mM by [3H]GABA uptake assay; format: cell-based
Outline: (§3)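 Radioactive [3H]GABA uptake run in HEK293 cells expressing mGAT1–4 with 1 mM test substance. Readout is % remaining uptake relative to an inhibitor-free control.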

[8] = target: T7, GABA transporter 2 (Mus musculus); assay: Inhibition of mouse GAT2 expressed in HEK293 cells assessed as remaining [3H]GABA uptake at 1 mM by [3H]GABA uptake assay; format: cell-based; outline: as §3
[9] = target: T8, GABA transporter 3 (Mus musculus) (UniProt P31649); assay: Inhibition of mouse GAT3 expressed in HEK293 cells assessed as remaining [3H]GABA uptake at 1 mM by [3H]GABA uptake assay; format: cell-based; outline: as §3
T8 sequence (whole entry): T2 sequence (P31649 whole entry)

[10] = target: Sodium- and chloride-dependent GABA transporter 1 (Mus musculus) (UniProt P31648); assay: Inhibition of mouse GAT1 expressed in HEK293 cells assessed as remaining [3H]GABA uptake at 1 mM by [3H]GABA uptake assay; format: cell-based; outline: as §3
[11] = target: Sodium- and chloride-dependent GABA transporter 1 (Mus musculus) (UniProt P31648); assay: Inhibition of mouse GAT1 expressed in HEK293 cells assessed as remaining [3H]GABA uptake at 100 uM by [3H]GABA uptake assay; format: cell-based; outline: as §2
[12] = target: T8, GABA transporter 3 (Mus musculus); assay: Inhibition of mouse GAT3 expressed in HEK293 cells assessed as remaining [3H]GABA uptake at 100 uM by [3H]GABA uptake assay; format: cell-based; outline: as §2
Mus musculus = organism: Mus musculus; assay: Selectivity for mouse GAT1 over mouse GAT4

T5 sequence (P30531 whole entry): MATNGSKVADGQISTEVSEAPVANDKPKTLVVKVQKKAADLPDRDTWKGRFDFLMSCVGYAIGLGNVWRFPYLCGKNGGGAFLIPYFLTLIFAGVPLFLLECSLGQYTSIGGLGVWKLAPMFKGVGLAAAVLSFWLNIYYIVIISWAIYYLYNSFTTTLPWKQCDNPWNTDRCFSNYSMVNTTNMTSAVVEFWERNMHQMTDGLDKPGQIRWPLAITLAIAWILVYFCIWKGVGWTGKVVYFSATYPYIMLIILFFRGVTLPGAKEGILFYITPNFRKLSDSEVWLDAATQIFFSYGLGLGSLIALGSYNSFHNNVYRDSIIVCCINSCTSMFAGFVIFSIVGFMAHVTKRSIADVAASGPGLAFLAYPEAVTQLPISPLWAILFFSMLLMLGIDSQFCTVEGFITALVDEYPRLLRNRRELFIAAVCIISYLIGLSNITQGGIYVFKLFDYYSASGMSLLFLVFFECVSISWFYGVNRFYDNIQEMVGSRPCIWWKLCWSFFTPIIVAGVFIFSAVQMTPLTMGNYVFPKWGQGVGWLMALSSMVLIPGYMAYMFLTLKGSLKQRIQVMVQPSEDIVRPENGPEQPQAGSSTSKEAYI

SMILES	IC50 [1] [µM]	IC50 (GABA transporter 3) [µM]	IC50 (GABA transporter 4) [µM]	Ki [2] [µM]	Activity [6] [%]	Activity [8] [%]	also measured
Cc1ccsc1C(=CCCN1CCC[C@@H]1[C@@H](N)C(=O)O)c1sccc1C (racemic)	14.1	30.2	31.6	17.4			IC50 (GABA transporter 2): 42.7 µM; Ki [3]: 20.4 µM
O=C(O)[C@@H](O)[C@H]1CCCN1CCC=C(c1ccccc1)c1ccccc1 (racemic)	2.29	100		0.145	60		Activity [4]: 55%; IC50 [5]: 1.91 µM; Ki [3]: 0.214 µM
CC(C)(C(=O)O)[C@H]1CCCN1 (racemic)						108	Activity [7]: 95%; Activity [9]: 93%; Activity [10]: 83%
O=C(O)C1([C@H]2CCCN2)CCC1 (racemic)						91	Activity [7]: 110%; Activity [9]: 73%; Activity [10]: 92%
COc1ccc(C(OCCN2CCC[C@@H]2[C@H](O)C(=O)O)(c2ccc(OC)cc2)c2ccc(OC)cc2)cc1 (racemic)			6.61		64		Activity [11]: 80%; Activity [12]: 70%
N[C@@H](C(=O)O)[C@H]1CCCN1 (racemic)	123	26.9	21.4				IC50 (GABA transporter 2): 158 µM
Cc1ccsc1C(=CCCN1CCC[C@@H]1[C@H](O)C(=O)O)c1sccc1C (racemic)	2.14	42.7		0.102	58		Selectivity ratio (Mus musculus): > 47; Activity [4]: 59%; IC50 [5]: 0.724 µM; Ki [3]: 0.0661 µM
Cc1ccsc1C(=CCCN1CCC[C@@H](C(=O)O)C1)c1sccc1C [TIAGABINE]				0.0372			
O=C(O)[C@H](O)[C@H]1CCCN1CCC=C(c1ccccc1)c1ccccc1 (racemic)	25.1			3.89	89		Activity [4]: 59%; IC50 [5]: 13.8 µM; Activity [12]: 97%; Ki [3]: 3.98 µM
O=C(O)C[C@@H]1CCCN1	407	141	309			77	
O=C(O)C[C@H]1CCCN1	240	339	1120			81	
CCC(C(=O)O)[C@H]1CCCN1 (mixture of isomers)						82	Activity [7]: 95%; Activity [9]: 78%; Activity [10]: 78%
O=C(O)[C@H](O)[C@H]1CCCN1 (racemic)	1000	36.3	14.1				Selectivity ratio (Mus musculus): > 71; IC50 (GABA transporter 2): 170 µM
O=C(O)[C@@H](O)[C@H]1CCCN1 (racemic)		269				95	Activity [7]: 61%; Activity [10]: 53%
CC(C(=O)O)[C@H]1CCCN1 (mixture of isomers)		309	339			59	Activity [10]: 83%
COc1ccc(C(OCCN2CCC[C@@H]2[C@@H](O)C(=O)O)(c2ccc(OC)cc2)c2ccc(OC)cc2)cc1 (racemic)		17	5.75		56		Activity [11]: 68%
N[C@H](C(=O)O)[C@H]1CCCN1CCC=C(c1ccccc1)c1ccccc1 (racemic)	34.7				61		Activity [4]: 83%; Activity [12]: 71%
N[C@H](C(=O)O)[C@H]1CCCN1 (racemic)			372			52	Activity [9]: 59%; Activity [10]: 1%
N[C@@H](C(=O)O)[C@H]1CCCN1CCC=C(c1ccccc1)c1ccccc1 (racemic)	49	11.5	17.4		66		
Cc1ccsc1C(=CCCN1CCC[C@@H]1[C@@H](O)C(=O)O)c1sccc1C (racemic)	3.39			1.07	63		Selectivity ratio (Mus musculus): > 29; Activity [4]: 74%; IC50 [5]: 4.17 µM; Activity [12]: 90%; Ki [3]: 1.1 µM
Cc1ccsc1C(=CCCN1CCC[C@@H]1[C@H](N)C(=O)O)c1sccc1C (racemic)	100		100	37.2			IC50 (GABA transporter 2): 100 µM; Activity [12]: 63%; Ki [3]: 19.1 µM
